# Active and inactive are the calls of the source. No cut-off for these calls is given here.
# What was measured:
# [1] = Drug concentration in 5XFAD mouse plasma at 600 ppm administered as rodent chow starting from 1.5 months and measured after 5 months; type: ADME, cell-free; conditions: route po, time 3.5 months
# Procedure, shortened: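 WT or 5xFAD mice were fed PLX3397 in AIN-76A chow at 600 ppm or 75 ppm from 1.5 to 5 months of age. Terminal brain and plasma drug concentrations were determined at study end.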
# [2] = biological target: Mitogen-activated protein kinase 3 (Homo sapiens, UniProt P27361); experiment: Inhibition of MAPK3 (unknown origin)
# Mitogen-activated protein kinase 3, sequence (P27361 whole entry): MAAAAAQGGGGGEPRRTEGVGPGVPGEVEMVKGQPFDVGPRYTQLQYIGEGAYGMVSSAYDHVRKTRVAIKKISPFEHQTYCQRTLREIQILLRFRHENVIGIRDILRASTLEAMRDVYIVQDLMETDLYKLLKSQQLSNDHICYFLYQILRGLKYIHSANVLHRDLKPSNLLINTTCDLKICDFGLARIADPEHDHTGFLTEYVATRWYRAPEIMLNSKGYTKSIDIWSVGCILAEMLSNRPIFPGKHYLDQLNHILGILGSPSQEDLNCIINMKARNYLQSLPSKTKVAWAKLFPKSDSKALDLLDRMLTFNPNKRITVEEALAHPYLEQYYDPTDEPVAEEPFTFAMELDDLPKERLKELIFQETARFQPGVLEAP
# [3] = AUC (0 to infinity) in dog at 45 mg/kg, po administered as single dose via gavage; type: ADME, organism-based, Canis lupus familiaris; conditions: in vivo
# [4] = biological target: Hepatocyte growth factor receptor (Homo sapiens, UniProt P08581); experiment: Inhibition of MET (unknown origin)
# [5] = biological target: Serine/threonine-protein kinase PAK 5 (Homo sapiens, UniProt Q9P286); experiment: Inhibition of PAK7 (unknown origin)
# [6] = Prevention of Nos1ap gene downregulation in 5XFAD mouse hippocampus assessed as percent change in Reads Per kilo base per Million mapped reads at 1200 ppm administered as rodent chow starting from 1.5 months and measured after 7 months by RNA-Seq analysis (reference value: 58.209 to 93.063 %); type: functional; conditions: route po, time 5.5 months, 4015 h
# [7] = biological target: Protein kinase C gamma type (Homo sapiens, UniProt P05129); experiment: Inhibition of PRKCG (unknown origin)
# [8] = Volume of distribution at steady state in male rat at 1.13 mg/kg, iv administered as single dose; type: ADME, organism-based; conditions: in vivo, read-out: Vdss
# [9] = biological target: Serine/threonine-protein kinase pim-2 (Homo sapiens, UniProt Q9P1W9); experiment: Inhibition of PIM2 (unknown origin)
# [10] = Effect on Clec7a gene expression in wild type mouse thalamus at 1200 ppm administered as rodent chow starting from 1.5 months and measured after 7 months by RNA-Seq analysis (reference value: 0.095 to 0.586 RPKM); type: functional; conditions: route po, time 5.5 months, 4015 h
# Procedure, shortened: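 WT and 5xFAD mice were treated with 1200 ppm PLX5622 chow or control chow from 1.5 to 7 months of age. Brains were microdissected into cortex, hippocampus and thalamus, and RNA was extracted from tissue powder. Whole-transcriptome RNA-Seq libraries were sequenced, with n = 4 per group per region (48 samples).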
# [11] = Effect on Csf1r RPKM gene expression in 5XFAD mouse thalamus at 1200 ppm administered as rodent chow starting from 1.5 months and measured after 7 months by RNA-Seq analysis (reference value: 27.112 to 32.871 RPKM); type: functional; conditions: route po, time 5.5 months, 4015 h
# Mus musculus [12] = experiment: Antialzheimer activity in 5XFAD mouse assessed as average speed at 1200 ppm administered as rodent chow for 10 to 24 weeks by Open field test (reference value: 0.024 to 0.076 meter/s); type: functional; conditions: route po, time 10-24 weeks
# [13] = biological target: Mitogen-activated protein kinase kinase kinase kinase 2 (Homo sapiens, UniProt Q12851); experiment: Inhibition of MAP4K2 (unknown origin)
# Mitogen-activated protein kinase kinase kinase kinase 2, sequence (Q12851 whole entry): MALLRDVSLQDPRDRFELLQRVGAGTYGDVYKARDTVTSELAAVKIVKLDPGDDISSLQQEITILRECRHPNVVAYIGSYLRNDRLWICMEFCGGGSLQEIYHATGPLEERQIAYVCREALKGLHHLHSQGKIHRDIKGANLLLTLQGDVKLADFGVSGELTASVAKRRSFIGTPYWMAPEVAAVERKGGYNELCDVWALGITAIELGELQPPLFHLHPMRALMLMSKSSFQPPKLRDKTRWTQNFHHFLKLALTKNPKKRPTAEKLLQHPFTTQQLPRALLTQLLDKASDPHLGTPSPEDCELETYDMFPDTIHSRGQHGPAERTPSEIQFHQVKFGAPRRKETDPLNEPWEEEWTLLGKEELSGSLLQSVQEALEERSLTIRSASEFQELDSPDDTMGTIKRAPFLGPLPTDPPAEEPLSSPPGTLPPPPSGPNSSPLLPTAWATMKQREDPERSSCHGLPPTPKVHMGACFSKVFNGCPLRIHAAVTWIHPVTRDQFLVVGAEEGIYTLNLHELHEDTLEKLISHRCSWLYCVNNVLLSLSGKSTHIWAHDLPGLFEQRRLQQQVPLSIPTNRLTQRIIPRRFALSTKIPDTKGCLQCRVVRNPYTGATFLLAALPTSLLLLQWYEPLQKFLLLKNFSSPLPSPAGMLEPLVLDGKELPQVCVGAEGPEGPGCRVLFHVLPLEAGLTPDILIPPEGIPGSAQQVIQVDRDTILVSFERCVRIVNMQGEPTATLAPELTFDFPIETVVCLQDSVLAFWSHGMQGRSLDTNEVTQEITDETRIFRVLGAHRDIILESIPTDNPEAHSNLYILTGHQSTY
# Mus musculus [14] = experiment: Antialzheimer activity in 5XFAD mouse assessed as number of open arm entries at 1200 ppm administered as rodent chow for 10 to 24 weeks by Elevated plus maze test (reference value: 10 to 33); type: functional; conditions: route po, time 10-24 weeks
# Mus musculus [15] = experiment: Antialzheimer activity in 5XFAD mouse assessed as amyloidbeta42 level in detergent insoluble thalamus fraction measured per microgram protein at 1200 ppm administered as rodent chow starting from 1.5 months and measured after 7 months by ELISA (reference value: 905.886 to 11631931 pg); type: functional; conditions: route po, time 5.5 months, 4015 h
# [16] = biological target: RAC-gamma serine/threonine-protein kinase (Homo sapiens, UniProt Q9Y243); experiment: Inhibition of AKT3 (unknown origin)
# RAC-gamma serine/threonine-protein kinase, sequence (Q9Y243 whole entry): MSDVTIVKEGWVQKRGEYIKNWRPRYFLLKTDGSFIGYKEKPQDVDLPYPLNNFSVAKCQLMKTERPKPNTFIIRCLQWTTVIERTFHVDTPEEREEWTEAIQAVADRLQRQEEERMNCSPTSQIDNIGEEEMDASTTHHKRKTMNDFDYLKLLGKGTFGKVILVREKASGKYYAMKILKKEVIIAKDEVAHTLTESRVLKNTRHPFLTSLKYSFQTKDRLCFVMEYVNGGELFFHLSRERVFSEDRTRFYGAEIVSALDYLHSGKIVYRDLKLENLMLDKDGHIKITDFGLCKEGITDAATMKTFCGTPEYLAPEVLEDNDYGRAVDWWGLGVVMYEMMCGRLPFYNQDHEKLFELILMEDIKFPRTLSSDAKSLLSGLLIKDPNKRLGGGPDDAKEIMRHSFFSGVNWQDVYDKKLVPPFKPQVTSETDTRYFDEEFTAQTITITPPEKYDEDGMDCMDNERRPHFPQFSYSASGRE
# [17] = Toxicity in wildtype mouse assessed as time spent in closed arm at 1200 ppm administered as rodent chow for 10 to 24 weeks by Elevated plus maze test (reference value: 73.3 to 220.6 sec); conditions: in vivo, po, time 10-24 weeks
# [18] = biological target: Serine/threonine-protein kinase D1 (Homo sapiens, UniProt Q15139); experiment: Inhibition of PRKD1 (unknown origin)
# Serine/threonine-protein kinase D1, sequence (Q15139 whole entry): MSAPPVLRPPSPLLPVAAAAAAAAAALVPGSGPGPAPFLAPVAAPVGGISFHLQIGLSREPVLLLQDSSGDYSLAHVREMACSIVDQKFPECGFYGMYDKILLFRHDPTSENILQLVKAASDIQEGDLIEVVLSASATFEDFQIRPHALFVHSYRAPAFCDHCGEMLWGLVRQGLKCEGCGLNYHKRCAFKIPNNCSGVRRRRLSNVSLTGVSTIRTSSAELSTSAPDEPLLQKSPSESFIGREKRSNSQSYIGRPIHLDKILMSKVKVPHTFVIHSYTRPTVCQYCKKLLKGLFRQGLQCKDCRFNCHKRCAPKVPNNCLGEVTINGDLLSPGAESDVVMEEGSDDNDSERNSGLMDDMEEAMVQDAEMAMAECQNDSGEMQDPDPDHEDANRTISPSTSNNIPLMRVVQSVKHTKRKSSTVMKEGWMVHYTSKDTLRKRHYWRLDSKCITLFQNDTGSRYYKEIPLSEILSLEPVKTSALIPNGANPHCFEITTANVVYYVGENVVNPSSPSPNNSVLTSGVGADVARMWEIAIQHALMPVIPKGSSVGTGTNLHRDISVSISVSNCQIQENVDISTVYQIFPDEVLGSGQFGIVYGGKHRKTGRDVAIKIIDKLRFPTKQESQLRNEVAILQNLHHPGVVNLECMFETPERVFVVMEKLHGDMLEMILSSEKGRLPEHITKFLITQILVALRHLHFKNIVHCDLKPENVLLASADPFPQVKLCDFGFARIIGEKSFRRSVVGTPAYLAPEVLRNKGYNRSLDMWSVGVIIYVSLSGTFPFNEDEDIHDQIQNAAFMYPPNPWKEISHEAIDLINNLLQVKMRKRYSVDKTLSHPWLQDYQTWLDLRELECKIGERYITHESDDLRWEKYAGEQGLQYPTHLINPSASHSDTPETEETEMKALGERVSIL
# [19] = Effect on Rnf217 gene expression in wildtype mouse hippocampus assessed as percent change in Reads Per kilo base per Million mapped reads at 1200 ppm administered as rodent chow starting from 1.5 months and measured after 7 months by RNA-Seq analysis (reference value: 92.169 to 103.245 %); type: functional; conditions: route po, time 5.5 months, 4015 h
# Mus musculus [20] = experiment: Antialzheimer activity in 5XFAD mouse assessed as alteration in plaque morphology by measuring mean plaque intensity in subiculum at 1200 ppm administered as rodent chow starting from 1.5 months and measured after 7 months by Thio-S labeling based confocal microscopic analysis (reference value: 129.81 to 150.11); type: functional; conditions: route po, time 5.5 months, 4015 h
# [21] = Prevention of Rtn4r gene downregulation in 5XFAD mouse hippocampus assessed as percent change in Reads Per kilo base per Million mapped reads at 1200 ppm administered as rodent chow starting from 1.5 months and measured after 7 months by RNA-Seq analysis (reference value: 53.880 to 87.869 %); type: functional; conditions: route po, time 5.5 months, 4015 h
# Mus musculus [22] = experiment: Prevention of Fcrls gene upregulation in 5XFAD mouse hippocampus at 1200 ppm administered as rodent chow starting from 1.5 months and measured after 7 months by Nanostring analysis; type: functional, tissue-based; conditions: route po, time 5.5 months
# [23] = Effect on Ctsd gene expression in wild type mouse cortex at 1200 ppm administered as rodent chow starting from 1.5 months and measured after 7 months by RNA-Seq analysis (reference value: 110.927 to 117.612 RPKM); type: functional; conditions: route po, time 5.5 months, 4015 h
# [24] = biological target: Fibroblast growth factor receptor 4 (Homo sapiens, UniProt P22455); experiment: Inhibition of FGFR4 (unknown origin)
# Fibroblast growth factor receptor 4, sequence (P22455 whole entry): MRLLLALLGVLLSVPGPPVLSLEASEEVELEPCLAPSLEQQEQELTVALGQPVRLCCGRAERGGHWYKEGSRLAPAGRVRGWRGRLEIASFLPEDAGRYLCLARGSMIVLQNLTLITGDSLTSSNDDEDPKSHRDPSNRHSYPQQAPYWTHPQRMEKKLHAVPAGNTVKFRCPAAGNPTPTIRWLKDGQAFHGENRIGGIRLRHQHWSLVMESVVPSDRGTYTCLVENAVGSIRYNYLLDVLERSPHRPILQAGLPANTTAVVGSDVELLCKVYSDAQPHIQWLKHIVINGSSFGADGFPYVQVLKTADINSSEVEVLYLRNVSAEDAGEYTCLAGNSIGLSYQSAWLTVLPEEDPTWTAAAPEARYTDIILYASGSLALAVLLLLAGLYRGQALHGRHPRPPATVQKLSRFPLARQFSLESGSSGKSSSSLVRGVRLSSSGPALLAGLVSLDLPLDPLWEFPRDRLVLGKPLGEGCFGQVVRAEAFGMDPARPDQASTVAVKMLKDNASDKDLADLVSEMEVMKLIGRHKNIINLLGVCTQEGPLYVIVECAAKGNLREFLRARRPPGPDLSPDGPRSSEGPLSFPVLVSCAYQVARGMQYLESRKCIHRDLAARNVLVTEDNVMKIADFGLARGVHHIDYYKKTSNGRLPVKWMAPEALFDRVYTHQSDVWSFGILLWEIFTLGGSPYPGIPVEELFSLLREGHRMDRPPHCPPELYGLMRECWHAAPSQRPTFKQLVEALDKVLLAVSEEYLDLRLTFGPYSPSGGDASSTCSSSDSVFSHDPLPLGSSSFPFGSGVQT
# [25] = biological target: Serine/threonine-protein kinase Nek6 (Homo sapiens, UniProt Q9HC98); experiment: Inhibition of NEK6 (unknown origin)
# Serine/threonine-protein kinase Nek6, sequence (Q9HC98 whole entry): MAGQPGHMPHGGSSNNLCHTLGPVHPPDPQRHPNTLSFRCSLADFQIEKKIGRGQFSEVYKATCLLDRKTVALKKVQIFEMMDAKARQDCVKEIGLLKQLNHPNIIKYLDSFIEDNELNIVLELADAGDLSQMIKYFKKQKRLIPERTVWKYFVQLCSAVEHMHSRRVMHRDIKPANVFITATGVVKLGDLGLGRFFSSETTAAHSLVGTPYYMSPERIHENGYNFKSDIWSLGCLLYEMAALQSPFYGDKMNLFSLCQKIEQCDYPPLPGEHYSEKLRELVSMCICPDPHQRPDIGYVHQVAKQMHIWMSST
# Mus musculus [26] = experiment: Antialzheimer activity in wildtype mouse assessed as number of Iba positive cells per FOV in somatosensory cortex at 1200 ppm administered as rodent chow starting from 1.5 months and measured after 4 months (reference value: 304 to 351); type: functional; conditions: route po, time 2.5 months, 1825 h
# [27] = Drug concentration in 5XFAD mouse plasma at 1200 ppm administered as rodent chow for 180 days; type: ADME, cell-free; conditions: route po, time 180 day
# Mus musculus [28] = experiment: Antialzheimer activity in 5XFAD mouse assessed as ApoE immunoreactivity by measuring ApoE intensity of plaque core in thalamus at 1200 ppm administered as rodent chow starting from 1.5 months and measured after 7 months by immunolabeling based confocal microscopic analysis (reference value: 6.13 to 122.68 a.u.); type: functional; conditions: route po, time 5.5 months, 4015 h
# [29] = biological target: Dual specificity tyrosine-phosphorylation-regulated kinase 1B (Homo sapiens, UniProt Q9Y463); experiment: Inhibition of DYRK1B (unknown origin)
# Dual specificity tyrosine-phosphorylation-regulated kinase 1B, sequence (Q9Y463 whole entry): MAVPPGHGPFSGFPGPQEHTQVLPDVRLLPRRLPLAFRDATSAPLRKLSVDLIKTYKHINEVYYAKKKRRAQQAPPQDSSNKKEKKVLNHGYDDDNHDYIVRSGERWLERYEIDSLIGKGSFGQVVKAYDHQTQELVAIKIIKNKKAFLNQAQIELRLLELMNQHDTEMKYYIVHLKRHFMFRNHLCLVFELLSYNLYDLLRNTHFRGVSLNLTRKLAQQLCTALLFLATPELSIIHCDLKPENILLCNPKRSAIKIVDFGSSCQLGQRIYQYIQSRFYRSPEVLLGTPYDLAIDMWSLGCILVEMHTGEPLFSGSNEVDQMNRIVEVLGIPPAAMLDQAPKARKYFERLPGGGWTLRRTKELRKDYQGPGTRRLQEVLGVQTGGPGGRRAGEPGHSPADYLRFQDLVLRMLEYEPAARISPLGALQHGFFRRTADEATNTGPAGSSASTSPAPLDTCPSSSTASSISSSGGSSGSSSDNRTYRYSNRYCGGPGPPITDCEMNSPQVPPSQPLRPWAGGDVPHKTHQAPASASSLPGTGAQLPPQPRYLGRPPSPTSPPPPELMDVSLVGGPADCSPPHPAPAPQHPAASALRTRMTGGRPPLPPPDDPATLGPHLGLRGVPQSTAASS
# [30] = Effect on ccl6 gene expression in wild type mouse hippocampus at 1200 ppm administered as rodent chow starting from 1.5 months and measured after 7 months by RNA-Seq analysis (reference value: 0.451 to 0.597 RPKM); type: functional; conditions: route po, time 5.5 months, 4015 h
# [31] = Volume of distribution at steady state in monkey at 1.35 mg/kg, iv administered as single dose; type: ADME, organism-based, Macaca mulatta; conditions: rhesus monkey, in vivo, read-out: Vdss
# [32] = Ratio of drug concentration in 5XFAD mouse brain to plasma at 1200 ppm administered as rodent chow for 180 days; type: ADME, cell-free; conditions: brain and plasma, route po, time 180 day, read-out: BPR
# [33] = Toxicity in wildtype mouse assessed as average speed at 1200 ppm administered as rodent chow for 10 to 24 weeks by Open field test (reference value: 0.044 to 0.09 meter/s); conditions: in vivo, po, time 10-24 weeks
smiles,measurement,setting,value
FC(F)(F)c1ccc(CNc2ccc(Cc3c[nH]c4ncc(Cl)cc34)cn2)cn1 [PEXIDARTINIB],concentration at 2555 h,[1],158 µM
COc1ncc(F)cc1CNc1ccc(Cc2c[nH]c3ncc(C)cc23)c(F)n1 [PLX-5622],IC50,[2],> 1000 nM
same,AUC(0-inf),[3],96500 ng·h/mL
same,IC50,[4],> 1000 nM
same,IC50,[5],> 1000 nM
same,Activity,[6],82.746%
same,IC50,[7],> 1000 nM
same,Vd,[8],1.2 L/kg
same,IC50,[9],> 1000 nM
same,Activity,[10],0 RPKM
same,Activity,[11],0.221 RPKM
same,Activity,Mus musculus [12],0.03 meter/s
same,IC50,[13],> 1000 nM
same,Activity,Mus musculus [14],15
same,Flu intensity,Mus musculus [15],4280.692 a.u.
same,IC50,[16],> 1000 nM
same,Time,[17],90.5 s
same,IC50,[18],> 1000 nM
same,Activity,[19],69.868%
same,Activity,Mus musculus [20],83.86
same,Activity,[21],95.841%
same,Activity,Mus musculus [22],Active
same,Activity,[23],76.394 RPKM
same,IC50,[24],> 1000 nM
same,IC50,[25],> 1000 nM
same,Activity,Mus musculus [26],0
same,concentration at 4320 h,[27],9090 ng/mL
same,Flu intensity,Mus musculus [28],0.77 a.u.
same,IC50,[29],> 1000 nM
same,Activity,[30],0 RPKM
same,Vd,[31],1.6 L/kg
same,Kp at 4320 h,[32],0.26
same,Activity,[33],0.03 meter/s

# Reference: ChEMBL document CHEMBL5649170, “Sustained microglial depletion with CSF1R inhibitor impairs parenchymal plaque development in an Alzheimer's disease model” (Nat Commun, 2019)
